From ChEMBL document CHEMBL1649109, “Antiparasitic activities and toxicities of individual enantiomers of the 8-aminoquinoline 8-[(4-amino-1-methylbutyl)amino]-6-methoxy-4-methyl-5-[3,4-dichlorophenoxy]quinoline succinate” (Antimicrob Agents Chemother, 2008)
Calls of active or inactive are those of the source. No cut-off for these calls is given here.

What was measured:
Mus musculus = experiment: Toxicity in Leishmania donovani HU3 infected mouse at 100 mg/kg/day, po treated for 5 days administered 7 days postinfection; type: organism-based; design: route oral; conditions: in vivo
Procedure, shortened: (§1)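 L. donovani HU3 amastigotes, 1 × 10^7 given IV to mice. From day 7 post-infection, dosed orally once daily for 5 days in 0.25% methylcellulose-10% ethanol; reference stibogluconate given SC. Mice killed at day 14 post-infection. Parasite burden counted on liver impression smears against untreated controls. ED50 from linear regression, with 95% confidence limits.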

Plasmodium berghei [1] = experiment: Antimalarial activity Plasmodium berghei KBG-173 infected in Swiss(CD-1) mouse assessed as mean survival time at 2 mg/kg, po treated 2 day postinfection; type: functional
Procedure, shortened: (§2)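 CD-1 mice, 5 weeks old, male or female, groups of five, infected with 5 × 10^4 P. berghei KBG-173 parasitized erythrocytes. One 2 mg/kg oral dose given on a single day, from day −3 to +2 relative to inoculation. Controls untreated. Read-out is increase in mean survival time over controls and number alive at day +30.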

Plasmodium berghei [2] = experiment: Antimalarial activity Plasmodium berghei KBG-173 infected in Swiss(CD-1) mouse assessed as mean survival time at 2 mg/kg, po treated 1 day postinfection; type: functional; procedure, shortened: as §2
Plasmodium berghei [3] = experiment: Antimalarial activity Plasmodium berghei KBG-173 infected in Swiss(CD-1) mouse assessed as mean survival time at 2 mg/kg, po treated at day of infection; type: functional; procedure, shortened: as §2
Plasmodium berghei [4] = experiment: Antimalarial activity Plasmodium berghei KBG-173 infected in Swiss(CD-1) mouse assessed as mean survival time at 2 mg/kg, po pretreated 2 days before infection; type: functional; procedure, shortened: as §2
Plasmodium berghei [5] = experiment: Antimalarial activity Plasmodium berghei KBG-173 infected in Swiss(CD-1) mouse assessed as mean survival time at 2 mg/kg, po pretreated 3 days before infection; type: functional; procedure, shortened: as §2
Plasmodium berghei [6] = experiment: Antimalarial activity Plasmodium berghei KBG-173 infected in Swiss(CD-1) mouse assessed as survival at 2 mg/kg, po treated 2 day postinfection measured on day 30; type: functional, organism-based; design: dose 2 mg/kg; procedure, shortened: as §2
Plasmodium berghei [7] = experiment: Antimalarial activity Plasmodium berghei KBG-173 infected in Swiss(CD-1) mouse assessed as survival at 2 mg/kg, po treated 1 day postinfection measured on day 30; type: functional, organism-based; design: dose 2 mg/kg; procedure, shortened: as §2
Plasmodium berghei [8] = experiment: Antimalarial activity Plasmodium berghei KBG-173 infected in Swiss(CD-1) mouse assessed as survival at 2 mg/kg, po treated at day of infection measured on day 30; type: functional, organism-based; design: dose 2 mg/kg; procedure, shortened: as §2
Plasmodium berghei [9] = experiment: Antimalarial activity Plasmodium berghei KBG-173 infected in Swiss(CD-1) mouse assessed as survival at 2 mg/kg, po pretreated 2 days before infection measured on day 30; type: functional, organism-based; design: dose 2 mg/kg; procedure, shortened: as §2
Plasmodium berghei [10] = experiment: Antimalarial activity against Plasmodium berghei KBG-173 infected in Swiss(CD-1) mouse assessed as reduction in parasitemia at 4 mg/kg/day, po treated for 3 days measured on day 6; type: functional; design: scale not given: the % may be the effect or the level left
Procedure, shortened: (§3)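 CD-1 mice, 5 weeks old, male or female, groups of five, infected with 5 × 10^4 P. berghei KBG-173 parasitized erythrocytes. Drug in 0.5% hydroxyethylcellulose/0.1% Tween 80, given orally once daily on days 3, 4 and 5 post-infection. Parasitemia from blood films on day +6. Read-out also includes increase in mean survival time over controls and survivors at day +34.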

Plasmodium berghei [11] = experiment: Antimalarial activity against Plasmodium berghei KBG-173 infected in Swiss(CD-1) mouse assessed as mean survival time at 0.25 mg/kg/day, po treated for 3 days; type: functional; procedure, shortened: as §3
Plasmodium berghei [12] = experiment: Antimalarial activity against Plasmodium berghei KBG-173 infected in Swiss(CD-1) mouse assessed as mean survival time at 1 mg/kg/day, po treated for 3 days; type: functional; procedure, shortened: as §3
Plasmodium berghei [13] = experiment: Antimalarial activity against Plasmodium berghei KBG-173 infected in Swiss(CD-1) mouse assessed as mean survival time at 4 mg/kg/day, po treated for 3 days; type: functional; procedure, shortened: as §3
Plasmodium berghei [14] = experiment: Antimalarial activity against Plasmodium berghei KBG-173 infected in Swiss(CD-1) mouse assessed as survival at 0.25 mg/kg/day, po treated for 3 days measured on day 34; type: functional, organism-based; procedure, shortened: as §3
Plasmodium berghei [15] = experiment: Antimalarial activity against Plasmodium berghei KBG-173 infected in Swiss(CD-1) mouse assessed as survival at 1 mg/kg/day, po treated for 3 days measured on day 34; type: functional, organism-based; procedure, shortened: as §3
Plasmodium berghei [16] = experiment: Antimalarial activity against Plasmodium berghei KBG-173 infected in Swiss(CD-1) mouse assessed as survival at 4 mg/kg/day, po treated for 3 days measured on day 34; type: functional, organism-based; procedure, shortened: as §3
Pneumocystis carinii [17] = experiment: Antimicrobial activity against Pneumocystis carinii infected BALB/c mouse at 5 mg/kg/day, po after 21 days administered 4 weeks postinfection by Giemsa staining method; type: functional, organism-based
Procedure, shortened: (§4)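 Female BALB/c mice, 6-8 weeks, immunosuppressed with dexamethasone […] in drinking water, then inoculated transtracheally with 10^6 P. carinii. From 4 weeks post-inoculation, drug given in drinking water for 3 weeks, 10 mice/group, intake monitored. Lung impression smears stained with Giemsa or methenamine silver, read blinded. Graded 0-5 on a log scale; group mean ± SE.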

Pneumocystis carinii [18] = experiment: Antimicrobial activity against Pneumocystis carinii infected BALB/c mouse at 1 mg/kg/day, po after 21 days administered 4 weeks postinfection by Giemsa staining method; type: functional, organism-based; procedure, shortened: as §4
Pneumocystis carinii [19] = experiment: Antimicrobial activity against Pneumocystis carinii infected BALB/c mouse at 0.25 mg/kg/day, po after 21 days administered 4 weeks postinfection by Giemsa staining method; type: functional, organism-based; procedure, shortened: as §4
Pneumocystis carinii [20] = experiment: Antimicrobial activity against Pneumocystis carinii infected BALB/c mouse at 5 mg/kg/day, po after 21 days administered 4 weeks postinfection by methenamine silver nitrate staining method; type: functional, organism-based; procedure, shortened: as §4
Pneumocystis carinii [21] = experiment: Antimicrobial activity against Pneumocystis carinii infected BALB/c mouse at 1 mg/kg/day, po after 21 days administered 4 weeks postinfection by methenamine silver nitrate staining method; type: functional, organism-based; procedure, shortened: as §4
Pneumocystis carinii [22] = experiment: Antimicrobial activity against Pneumocystis carinii infected BALB/c mouse at 0.25 mg/kg/day, po after 21 days administered 4 weeks postinfection by methenamine silver nitrate staining method; type: functional, organism-based; procedure, shortened: as §4
Canis familiaris [23] = experiment: Toxicity in Beagle dog assessed as increase in methemoglobin level at 1.91 mg/kg/day, po; type: organism-based, Canis lupus familiaris; design: route oral; conditions: in vivo
Procedure, shortened: (§5)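 Beagle dogs, one male and one female per enantiomer, given 0.64 mg/kg/day (0.5 mg/kg base) orally for 4 days. After a 5-week washout the same dogs received 1.91 mg/kg/day for 4 days. Methemoglobin sampled from days −6 to 36. Each dog's values are mean of duplicate determinations.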

Canis familiaris [24] = experiment: Toxicity in Beagle dog assessed as increase in methemoglobin level at 1.91 mg/kg/day, po after 2 days; type: organism-based, Canis lupus familiaris; design: route oral; conditions: in vivo, 48 h; procedure, shortened: as §5
Canis familiaris [25] = experiment: Toxicity in Beagle dog assessed as increase in methemoglobin level at 1.91 mg/kg/day, po after 6 days; type: organism-based, Canis lupus familiaris; design: route oral; conditions: in vivo, 144 h; procedure, shortened: as §5
Canis familiaris [26] = experiment: Toxicity in Beagle dog assessed as increase in methemoglobin level at 1.91 mg/kg/day, po after 8 days; type: organism-based, Canis lupus familiaris; design: route oral; conditions: in vivo, 192 h; procedure, shortened: as §5
Plasmodium berghei [27] = experiment: Antimalarial activity Plasmodium berghei KBG-173 infected in Swiss(CD-1) mouse assessed as survival at 2 mg/kg, po pretreated 1 day before infection measured on day 30; type: functional, organism-based; design: dose 2 mg/kg; procedure, shortened: as §2
Leishmania donovani [28] = experiment: Antileishmanial activity against Leishmania donovani HU3 infected in mouse assessed as inhibition of parasites in liver at 10 mg/kg/day, po treated for 5 days administered 7 days postinfection measured after 14 days post-infection; type: functional; procedure, shortened: as §1
Leishmania donovani [29] = experiment: Antileishmanial activity against Leishmania donovani HU3 infected in mouse assessed as inhibition of parasites in liver at 5 mg/kg/day, po treated for 5 days administered 7 days postinfection measured after 14 days post-infection; type: functional; procedure, shortened: as §1
Leishmania donovani [30] = experiment: Antileishmanial activity against Leishmania donovani HU3 infected in mouse assessed as inhibition of parasites in liver at 0.4 mg/kg/day, po treated for 5 days administered 7 days postinfection measured after 14 days post-infection; type: functional; procedure, shortened: as §1
Plasmodium berghei [31] = experiment: Antimalarial activity against Plasmodium berghei KBG-173 infected in Swiss(CD-1) mouse assessed as parasitemia at 1 mg/kg/day, po treated for 3 days measured on day 6
Plasmodium berghei [32] = experiment: Antimalarial activity against Plasmodium berghei KBG-173 infected in Swiss(CD-1) mouse assessed as parasitemia at 0.25 mg/kg/day, po treated for 3 days measured on day 6
Plasmodium berghei [33] = experiment: Antimalarial activity Plasmodium berghei KBG-173 infected in Swiss(CD-1) mouse assessed as increase in mean survival time over control at 2 mg/kg, po pretreated 1 day before infection

For `COc1cc(N[C@@H](C)CCCN)c2nccc(C)c2c1Oc1ccc(Cl)c(Cl)c1.O=C(O)CCC(=O)O`, the Activity (Mus musculus) was “Toxic”, the MST (Plasmodium berghei [1]) was 1.2 days and the MST (Plasmodium berghei [2]) was 0 days. It also gave an MST (Plasmodium berghei [3]) of 3.4 days, an MST (Plasmodium berghei [4]) of 0 days and an MST (Plasmodium berghei [5]) of 0 days. For the same compound, the Activity (Plasmodium berghei [6]) was “Active”, the Activity (Plasmodium berghei [7]) was “Active” and the Activity (Plasmodium berghei [8]) was “Active”. For the same compound, the Activity (Plasmodium berghei [9]) was “Active”, the Activity (Plasmodium berghei [10]) was 1.1% and the MST (Plasmodium berghei [11]) was 0 days. For the same compound, the MST (Plasmodium berghei [12]) was 6 days, the MST (Plasmodium berghei [13]) was 11 days and the Activity (Plasmodium berghei [14]) was “Active”. For the same compound, the Activity (Plasmodium berghei [15]) was “Active”, the Activity (Plasmodium berghei [16]) was “Active” and the Activity (Pneumocystis carinii [17]) was “Active”. For the same compound, the Activity (Pneumocystis carinii [18]) was “Active”, the Activity (Pneumocystis carinii [19]) was “Active” and the Activity (Pneumocystis carinii [20]) was “Active”. The Activity (Pneumocystis carinii [21]) was “Active”, the Activity (Pneumocystis carinii [22]) was “Active” and the Activity (Canis familiaris [23]) was “Toxic”. The Activity (Canis familiaris [24]) was “Toxic”, the Activity (Canis familiaris [25]) was “Toxic” and the Activity (Canis familiaris [26]) was “Toxic”. For the same compound, the Activity (Plasmodium berghei [27]) was “Active”, the inhibition in vivo at 10 mg/kg/day (Leishmania donovani [28]) was 99.6% and the inhibition in vivo at 5 mg/kg/day (Leishmania donovani [29]) was 65%. It also gave an inhibition in vivo at 0.4 mg/kg/day (Leishmania donovani [30]) of 41.2%, an Activity (Plasmodium berghei [31]) of 27.4% and an Activity (Plasmodium berghei [32]) of 28.2%. It also gave a ΔMST (Plasmodium berghei [33]) of 0.6 days.
